Measured values from ChEMBL document CHEMBL1159121, “Synthesis, in vitro structure-activity relationship, and in vivo studies of 2-arylthiazolidine-4-carboxylic acid amides as anticancer agents” (Bioorg Med Chem, 2010).
Calls of active or inactive are those of the source. No cut-off for these calls is given here.

Assays:
[1] = system: A-375; experiment: Antiproliferative activity against human A375 cells after 48 hrs by SRB assay; assay type: functional, cell-based; details: A-375, 48 h
Outline: (§1)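 Melanoma lines and control fibroblasts grown at 37 °C, 5% CO2, then exposed to a wide concentration range for 48 h in round-bottom 96-well plates. Fixed with 10% TCA, stained with SRB, protein read at 560 nm. IC50 (50% growth inhibition versus untreated) obtained by nonlinear regression.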

[2] = system: A-375; experiment: Inhibition of human A375 cells colony formation at 100 uM after 7 days by colony-formation assay; assay type: functional, cell-based
[3] = target: Lysophosphatidic acid receptor 5 (Homo sapiens) (UniProt Q9H1C0); experiment: Antagonist activity at LPA5 expressed in human chem1 cells assessed as effect on intracellular calcium mobilization by FLIPR assay; assay type: functional, cell-based
Outline: (§2)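 LPA1-, LPA3- or LPA5-transfected Chem-1 cells, Fluo-4 NW loaded, preincubated 10 min at 25 °C with compound. Dilution series was eight-point, fourfold, top final concentration 10 μM. […] FLIPR Ca2+ signal read for 180 s, percentage inhibition calculated; 50% inhibition was taken as antagonism.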

[4] = system: A-375; experiment: Inhibition of human A375 cells colony formation at 20 uM after 7 days by colony-formation assay; assay type: functional
[5] = target: T1, Lysophosphatidic acid receptor 3 (Homo sapiens) (UniProt Q9UBY5); experiment: Agonist activity at LPA3 expressed in human chem1 cells assessed as intracellular calcium mobilization by FLIPR assay; assay type: functional, cell-based
T1 sequence (whole entry): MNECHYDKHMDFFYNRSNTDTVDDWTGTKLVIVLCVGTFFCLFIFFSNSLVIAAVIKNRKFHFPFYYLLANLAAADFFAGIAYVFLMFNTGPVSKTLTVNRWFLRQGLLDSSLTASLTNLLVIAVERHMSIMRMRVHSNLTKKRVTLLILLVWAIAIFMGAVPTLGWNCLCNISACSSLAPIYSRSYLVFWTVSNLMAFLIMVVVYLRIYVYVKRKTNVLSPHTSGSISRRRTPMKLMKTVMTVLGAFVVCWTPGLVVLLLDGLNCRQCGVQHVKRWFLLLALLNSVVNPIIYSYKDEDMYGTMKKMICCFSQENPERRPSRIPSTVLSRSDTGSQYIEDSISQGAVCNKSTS
Outline: (§3)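 Chem-1 cells stably transfected with LPA1, LPA3 or LPA5, kept in DMEM/10% FBS; Fluo-4 NW loaded. Compound added as an eight-point fourfold serial dilution (top 10 μM), then incubated 10 min at 25 °C. Ca2+ flux read for 180 s on FLIPR, expressed as percentage activation.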

[6] = Cytotoxicity against human fibroblasts after 48 hrs by SRB assay; assay type: cell-based; details: Fibroblast; outline: as §1
[7] = Selectivity ratio of IC50 for human fibroblasts to IC50 for human melanoma cells; assay type: ADME; details: human fibroblasts and human melanoma cells, read-out: Ratio IC50
[8] = target: Lysophosphatidic acid receptor 5 (Homo sapiens) (UniProt Q9H1C0); experiment: Agonist activity at LPA5 expressed in human chem1 cells assessed as intracellular calcium mobilization by FLIPR assay; assay type: functional, cell-based; outline: as §3
[9] = target: T1, Lysophosphatidic acid receptor 3 (Homo sapiens); experiment: Antagonist activity at LPA3 expressed in human chem1 cells assessed as effect on intracellular calcium mobilization by FLIPR assay; assay type: functional, cell-based; outline: as §2
[10] = system: A-375; experiment: Inhibition of human A375 cells colony formation at 2 uM after 7 days by colony-formation assay; assay type: functional, cell-based
[11] = target: T2, Lysophosphatidic acid receptor 1 (Homo sapiens, UniProt Q92633); experiment: Agonist activity at LPA1 expressed in human chem1 cells assessed as intracellular calcium mobilization by FLIPR assay; assay type: functional, cell-based; outline: as §3
[12] = Antiproliferative activity against human WM164 cells after 48 hrs by SRB assay; assay type: functional, cell-based; details: WM164, 48 h; outline: as §1
[13] = Antiproliferative activity against mouse B16-F1 cells after 48 hrs by SRB assay; assay type: functional, cell-based; details: B16-F1, 48 h; outline: as §1
[14] = target: T2, Lysophosphatidic acid receptor 1; experiment: Antagonist activity at LPA1 expressed in human chem1 cells assessed as effect on intracellular calcium mobilization by FLIPR assay; assay type: functional, cell-based; outline: as §2
[15] = system: A-375; experiment: Cell cycle arrest in human A375 cells by assessed as increase in accumulation at subG1 phase […] by flow cytometry; assay type: functional, cell-based
[16] = system: LNCaP; experiment: Cell cycle arrest in human LNCAP cells by assessed as increase in accumulation at subG1 phase […] by flow cytometry; assay type: functional, cell-based

T2 sequence (Q92633 whole entry): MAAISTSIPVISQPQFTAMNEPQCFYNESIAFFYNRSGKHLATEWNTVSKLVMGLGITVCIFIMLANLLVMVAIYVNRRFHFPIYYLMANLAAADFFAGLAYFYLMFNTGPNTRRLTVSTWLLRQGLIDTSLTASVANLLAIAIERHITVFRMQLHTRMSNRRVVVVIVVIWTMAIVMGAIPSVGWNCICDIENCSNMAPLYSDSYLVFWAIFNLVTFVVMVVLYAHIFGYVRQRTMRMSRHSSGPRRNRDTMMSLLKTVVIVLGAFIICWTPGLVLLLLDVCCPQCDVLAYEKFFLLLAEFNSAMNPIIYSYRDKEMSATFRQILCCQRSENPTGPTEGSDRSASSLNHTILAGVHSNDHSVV
Sequence of Lysophosphatidic acid receptor 5 (Homo sapiens) (Q9H1C0 whole entry): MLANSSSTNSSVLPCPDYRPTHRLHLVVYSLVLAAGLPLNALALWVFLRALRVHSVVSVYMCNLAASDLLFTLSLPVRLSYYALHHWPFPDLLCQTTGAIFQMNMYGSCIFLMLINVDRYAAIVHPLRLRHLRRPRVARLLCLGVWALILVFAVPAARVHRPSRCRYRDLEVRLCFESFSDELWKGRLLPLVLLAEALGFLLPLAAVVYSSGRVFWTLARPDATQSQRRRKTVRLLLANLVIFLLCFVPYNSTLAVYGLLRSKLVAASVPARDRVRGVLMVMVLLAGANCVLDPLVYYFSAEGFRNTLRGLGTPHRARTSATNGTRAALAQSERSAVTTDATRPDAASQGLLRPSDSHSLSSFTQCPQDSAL

With `CCCCCCCCCCCCCCCCNC(=O)[C@@H]1CSC(c2cc(OC)c(OC)c(OC)c2)N1` (mixture of isomers) the IC50 [1] was 1.4 µM, the Activity [2] was “Active” and the Activity [3] was “inactive”. The Activity [4] was “Active”, the Activity [5] was “inactive” and the IC50 [6] was 2.4 µM. The selectivity ratio [7] was 2, the Activity [8] was “inactive” and the Activity [9] was “inactive”. The Activity [10] was “Active”, the Activity [11] was “inactive” and the IC50 [12] was 0.7 µM. For the same compound, the IC50 [13] was 1.6 µM, the Activity [14] was “inactive” and the Activity [15] was “Dose-dependent effect”. For the same compound, the Activity [16] was “Dose-dependent effect”.
